Laboratory results reported in ChEMBL document CHEMBL4020721 (Eur J Med Chem, 2017).

Assays:
CYP2C19 = CYP2C19 (Homo sapiens, UniProt P33261); assay: Time dependent irreversible inhibition of CYP2C19 in human liver microsomes at 10 uM preincubated with compound followed by NADPH addition by LC-MS/MS analysis; type: ADME
How it was run: (§1)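 HLM (0.2 mg/ml) with 10 µM compound were preincubated 0, 5, 10 or 20 min at 37°C with 1 mM NADPH or PBS. Substrate cocktail (halved concentrations) plus NADPH was then added for 10 min. Metabolites were measured by LC-MS/MS. Kobs is the slope of relative activity versus preincubation time.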

CYP1A2 = target: T1, CYP1A2 (Homo sapiens, UniProt P05177); assay: Time dependent irreversible inhibition of CYP1A2 in human liver microsomes at 10 uM preincubated with compound followed by NADPH addition by LC-MS/MS analysis; type: ADME; conditions: liver microsomes; how it was run: as §1
T1 sequence (P05177 whole entry): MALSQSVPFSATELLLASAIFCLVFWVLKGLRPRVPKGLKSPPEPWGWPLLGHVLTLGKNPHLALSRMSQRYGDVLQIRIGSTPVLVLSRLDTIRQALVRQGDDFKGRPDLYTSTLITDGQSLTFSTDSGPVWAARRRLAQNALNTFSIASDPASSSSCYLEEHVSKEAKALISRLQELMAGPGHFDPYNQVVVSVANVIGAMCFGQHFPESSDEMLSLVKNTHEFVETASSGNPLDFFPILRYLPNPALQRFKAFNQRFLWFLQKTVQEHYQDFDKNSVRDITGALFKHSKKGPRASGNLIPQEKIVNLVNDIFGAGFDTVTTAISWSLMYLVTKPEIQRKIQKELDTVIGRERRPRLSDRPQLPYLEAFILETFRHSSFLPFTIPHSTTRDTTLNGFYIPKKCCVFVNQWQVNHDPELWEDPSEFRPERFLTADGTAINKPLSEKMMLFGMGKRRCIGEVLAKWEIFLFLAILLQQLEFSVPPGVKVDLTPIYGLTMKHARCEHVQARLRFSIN

NCI-H1993 = assay: Growth inhibition of human NCI-H1993 cells after 72 hrs by CCK-8 assay; type: functional, cell-based; conditions: Homo sapiens, NCI-H1993, 72 h
[1] = Intrinsic clearance in monkey liver microsomes assessed per mg protein at 1 uM preincubated for 5 mins followed by NADPH addition measured after 5 to 30 mins by LC-MS/MS analysis; conditions: for microsomal CLint at 1 µM: liver microsomes, read-out: CLH
[2] = Drug recovery in human liver microsomes at 1 uM measured after 30 mins by LC-MS/MS analysis; type: ADME, microsome; conditions: liver microsomes, read-out: Drug recovery
How it was run: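 Liver microsomes (0.5 mg/ml) were incubated with 1 µM compound at 37°C in 100 mM phosphate buffer pH 7.4 without NADPH for 30 min. Reactions were quenched with acetonitrile/tinidazole internal standard and analysed by LC-MS/MS. Recovery (%) was taken from the compound/internal standard peak area ratio.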

[3] = Drug recovery in monkey liver microsomes at 1 uM measured after 30 mins by LC-MS/MS analysis
[4] = Intrinsic clearance in rat liver microsomes assessed per mg protein at 1 uM preincubated for 5 mins followed by NADPH addition measured after 5 to 30 mins by LC-MS/MS analysis; type: ADME, microsome; conditions: read-out: CLH
How it was run: (§2)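 Microsomes (0.5 mg/ml) with 1 µM compound were preincubated 5 min at 37°C in 100 mM phosphate buffer pH 7.4, then started with 1 mM NADPH. Samples were taken at 0, 5, 10 and 30 min, quenched with acetonitrile/tinidazole and run by LC-MS/MS. CLint = k / microsomal protein concentration. Midazolam was the positive control.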

CYP2D6 = CYP2D6 (Homo sapiens, UniProt P10635); assay: Time dependent irreversible inhibition of CYP2D6 in human liver microsomes at 10 uM preincubated with compound followed by NADPH addition by LC-MS/MS analysis; type: ADME; conditions: liver microsomes; how it was run: as §1
CYP2C9 = CYP2C9 (Homo sapiens, UniProt P11712); assay: Time dependent irreversible inhibition of CYP2C9 in human liver microsomes at 10 uM preincubated with compound followed by NADPH addition by LC-MS/MS analysis; type: ADME; conditions: liver microsomes; how it was run: as §1
Cytochrome P450 3A4 = Cytochrome P450 3A4 (Homo sapiens, UniProt P08684); assay: Reversible inhibition of CYP3A4 in human liver microsomes at 10 uM after 20 mins in presence of NADPH by LC-MS/MS analysis; type: ADME; conditions: microsomes, 20 min, 10 µM
[5] = Intrinsic clearance in human liver microsomes assessed per mg protein at 1 uM preincubated for 5 mins followed by NADPH addition measured after 5 to 30 mins by LC-MS/MS analysis; type: ADME, microsome; conditions: read-out: CLH; how it was run: as §2
SNU-5 = assay: Growth inhibition of human SNU5 cells after 72 hrs by CCK-8 assay; type: functional, cell-based; conditions: Homo sapiens, SNU-5, 72 h
CYP3A4 = CYP3A4 (Homo sapiens, UniProt P08684); assay: Time dependent irreversible inhibition of CYP3A4 in human liver microsomes at 10 uM preincubated with compound followed by NADPH addition by LC-MS/MS analysis; type: ADME; conditions: liver microsomes; how it was run: as §1
[6] = Drug recovery in rat liver microsomes at 1 uM measured after 30 mins by LC-MS/MS analysis; type: ADME, microsome; conditions: liver microsomes, read-out: Drug recovery
Cytochrome P450 2C9 = Cytochrome P450 2C9 (Homo sapiens, UniProt P11712); assay: Reversible inhibition of CYP2C9 in human liver microsomes at 10 uM after 20 mins by in presence of NADPH LC-MS/MS analysis; type: ADME; conditions: microsomes, 20 min, 10 µM
Cytochrome P450 2C19 = Cytochrome P450 2C19 (Homo sapiens, UniProt P33261); assay: Reversible inhibition of CYP2C19 in human liver microsomes at 10 uM after 20 mins in presence of NADPH by LC-MS/MS analysis; type: ADME; conditions: microsomes, 20 min, 10 µM
Chain of Cytochrome P450 2C19 (P33261 whole entry): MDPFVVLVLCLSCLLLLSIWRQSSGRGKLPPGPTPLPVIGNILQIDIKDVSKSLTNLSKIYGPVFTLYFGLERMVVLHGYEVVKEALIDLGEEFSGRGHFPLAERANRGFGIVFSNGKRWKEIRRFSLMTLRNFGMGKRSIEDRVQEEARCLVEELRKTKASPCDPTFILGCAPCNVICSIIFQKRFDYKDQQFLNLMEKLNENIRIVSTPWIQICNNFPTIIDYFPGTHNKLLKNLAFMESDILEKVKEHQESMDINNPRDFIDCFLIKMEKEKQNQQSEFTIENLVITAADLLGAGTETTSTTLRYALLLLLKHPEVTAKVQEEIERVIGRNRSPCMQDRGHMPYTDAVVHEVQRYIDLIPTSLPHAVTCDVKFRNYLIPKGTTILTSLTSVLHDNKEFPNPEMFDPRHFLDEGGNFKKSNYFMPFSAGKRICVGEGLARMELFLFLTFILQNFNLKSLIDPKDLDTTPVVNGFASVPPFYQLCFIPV

Chain of CYP3A4 (P08684 whole entry): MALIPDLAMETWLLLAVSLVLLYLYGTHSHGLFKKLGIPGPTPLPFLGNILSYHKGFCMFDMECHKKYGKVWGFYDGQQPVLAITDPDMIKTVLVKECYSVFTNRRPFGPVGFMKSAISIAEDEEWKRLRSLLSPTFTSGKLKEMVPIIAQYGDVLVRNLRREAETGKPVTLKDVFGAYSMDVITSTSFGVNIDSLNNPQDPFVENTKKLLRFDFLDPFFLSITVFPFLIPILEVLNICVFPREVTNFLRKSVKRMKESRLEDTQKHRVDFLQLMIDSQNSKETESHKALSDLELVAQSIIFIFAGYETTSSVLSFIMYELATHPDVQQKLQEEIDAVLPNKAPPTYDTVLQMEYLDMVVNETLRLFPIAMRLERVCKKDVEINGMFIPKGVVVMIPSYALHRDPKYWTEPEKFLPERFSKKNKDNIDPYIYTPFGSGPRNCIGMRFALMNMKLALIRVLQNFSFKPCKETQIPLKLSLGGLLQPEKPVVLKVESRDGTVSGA
Chain of CYP2C9 (P11712 whole entry): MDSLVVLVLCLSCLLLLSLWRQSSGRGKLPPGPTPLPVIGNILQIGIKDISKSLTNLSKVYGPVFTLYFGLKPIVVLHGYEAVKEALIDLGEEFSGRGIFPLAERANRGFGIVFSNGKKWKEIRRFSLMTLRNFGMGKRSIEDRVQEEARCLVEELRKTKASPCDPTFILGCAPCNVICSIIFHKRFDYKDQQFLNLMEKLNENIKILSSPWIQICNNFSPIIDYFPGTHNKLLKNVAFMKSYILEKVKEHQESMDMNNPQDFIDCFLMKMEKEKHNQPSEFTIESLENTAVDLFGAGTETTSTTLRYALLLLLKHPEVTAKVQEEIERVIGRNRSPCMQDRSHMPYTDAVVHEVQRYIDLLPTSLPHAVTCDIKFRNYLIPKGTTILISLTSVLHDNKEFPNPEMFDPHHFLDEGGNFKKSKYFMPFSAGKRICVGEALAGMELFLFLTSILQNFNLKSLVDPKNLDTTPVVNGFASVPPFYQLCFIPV
Chain of Cytochrome P450 2C9 (P11712 whole entry): as above
Chain of CYP2C19 (P33261 whole entry): as the sequence (P33261 whole entry) above
Chain of CYP2D6 (P10635 whole entry): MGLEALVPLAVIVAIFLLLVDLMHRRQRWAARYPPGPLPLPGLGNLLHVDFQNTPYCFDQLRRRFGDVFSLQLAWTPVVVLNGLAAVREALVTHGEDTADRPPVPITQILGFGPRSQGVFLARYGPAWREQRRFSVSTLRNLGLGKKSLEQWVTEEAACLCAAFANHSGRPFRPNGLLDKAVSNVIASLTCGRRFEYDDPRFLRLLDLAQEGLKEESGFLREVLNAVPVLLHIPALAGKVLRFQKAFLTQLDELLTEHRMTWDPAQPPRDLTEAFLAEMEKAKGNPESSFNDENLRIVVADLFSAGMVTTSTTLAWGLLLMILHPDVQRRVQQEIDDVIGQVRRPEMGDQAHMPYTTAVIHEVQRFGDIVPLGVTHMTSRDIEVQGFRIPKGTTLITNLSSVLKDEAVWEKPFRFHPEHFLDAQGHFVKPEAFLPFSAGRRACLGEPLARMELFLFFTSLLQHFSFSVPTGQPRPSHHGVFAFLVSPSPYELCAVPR
Chain of Cytochrome P450 3A4 (P08684 whole entry): as the sequence (P08684 whole entry) above

Row | Compound | inhibition at 10 µM (CYP2C19) [%] | inhibition at 10 µM (CYP1A2) [%] | IC50 (NCI-H1993) [nM] | microsomal CLint at 1 µM [1] [µL/min/mg] | remaining at 0.5 h, 1 µM [2] [%] | remaining at 0.5 h, 1 µM [3] [%] | microsomal CLint at 1 µM [4] [µL/min/mg] | inhibition at 10 µM (CYP2D6) [%] | inhibition at 10 µM (CYP2C9) [%] | inhibition (INH) (Cytochrome P450 3A4) | microsomal CLint at 1 µM [5] [µL/min/mg] | IC50 (SNU-5) [nM] | inhibition at 10 µM (CYP3A4) [%] | remaining at 0.5 h, 1 µM [6] [%] | inhibition (INH) (Cytochrome P450 2C9) | inhibition (INH) (Cytochrome P450 2C19) | CLH ([1]; microsomes, 1 µM)
1 | CC(c1ccc2ncc(-c3cnn(C)c3)cc2c1)n1nnc2ncc(-c3ccncc3)nc21 (stereo unspecified) | < 50 | < 50 | 0.9 | 78 | 104 | 90 | 61 | < 50 | < 50 | Active | 22 | 1.2 | < 50 | 94 |  |  | 
2 | CC(c1ccc2ncc(-c3cnn(C)c3)cc2c1)n1nnc2ncc(-c3cnn(CCO)c3)nc21 (stereo unspecified) | < 50 | < 50 | 0.2 | 16 | 105 | 108 | 6 | < 50 | < 50 |  |  | 1.8 | < 50 | 104 | Active | Active | 
3 | CC(c1c(F)cc2ncc(-c3ccc(F)cc3)cc2c1F)n1nnc2ncc(-c3ccncc3)nc21 (stereo unspecified) |  |  | 3.5 |  |  |  |  |  |  |  |  | 7.2 |  |  |  |  | 
4 | C[C@@H](c1cc2cccnc2cc1F)n1cnc2ncc(-c3cnn(C)c3)nc21 |  |  |  |  | 92 | 1 | 49 |  |  |  | 8 |  |  | 79 |  |  | Nd(Unstable)
5 | CC(c1cc2cc(-c3cnn(C)c3)cnc2cc1F)n1nnc2ncc(-c3ccncc3)nc21 (stereo unspecified) | < 50 | < 50 | 3.2 | 49 | 113 | 103 | 55 | < 50 | < 50 | Active | 4 | 2.5 | < 50 | 106 | Active | Active | 
6 | CC(c1c(F)cc2ncc(-c3cnn(C)c3)cc2c1F)n1nnc2ncc(-c3cnn(CCO)c3)nc21 (stereo unspecified) | < 50 | < 50 | 0.8 | 43 | 98 | 102 | 20 | < 50 | < 50 |  | 8 | 1.3 | < 50 | 97 | Active | Active | 
7 | CC(c1ccc2ncc(-c3ccc(F)cc3)cc2c1)n1nnc2ncc(-c3ccncc3)nc21 (stereo unspecified) |  |  | 8.7 | 65 | 105 | 97 | 56 |  |  |  | 14 | 7 |  | 91 |  |  | 
8 | CNC(=O)c1ccc(-c2cnc3nnn(C(C)c4c(F)cc5ncc(-c6cnn(C)c6)cc5c4F)c3n2)cc1F (stereo unspecified) | < 50 | < 50 |  | 187 | 92 | 95 | 48 | < 50 | < 50 |  | 5 | 0.9 | < 50 | 95 | Active | Active | 
9 | CC(c1cc2cc(-c3ccc(F)cc3)cnc2cc1F)n1nnc2ncc(-c3ccncc3)nc21 (stereo unspecified) |  |  | 3.6 |  |  |  |  |  |  |  |  | 6.8 |  |  |  |  | 
